{"data": "Published values from different studies", "target": "Ephrin type-A receptor 6 (EPHA6, Homo sapiens, UniProt Q9UF33)", "Residues used in one study (Q9UF33 1-1036)": "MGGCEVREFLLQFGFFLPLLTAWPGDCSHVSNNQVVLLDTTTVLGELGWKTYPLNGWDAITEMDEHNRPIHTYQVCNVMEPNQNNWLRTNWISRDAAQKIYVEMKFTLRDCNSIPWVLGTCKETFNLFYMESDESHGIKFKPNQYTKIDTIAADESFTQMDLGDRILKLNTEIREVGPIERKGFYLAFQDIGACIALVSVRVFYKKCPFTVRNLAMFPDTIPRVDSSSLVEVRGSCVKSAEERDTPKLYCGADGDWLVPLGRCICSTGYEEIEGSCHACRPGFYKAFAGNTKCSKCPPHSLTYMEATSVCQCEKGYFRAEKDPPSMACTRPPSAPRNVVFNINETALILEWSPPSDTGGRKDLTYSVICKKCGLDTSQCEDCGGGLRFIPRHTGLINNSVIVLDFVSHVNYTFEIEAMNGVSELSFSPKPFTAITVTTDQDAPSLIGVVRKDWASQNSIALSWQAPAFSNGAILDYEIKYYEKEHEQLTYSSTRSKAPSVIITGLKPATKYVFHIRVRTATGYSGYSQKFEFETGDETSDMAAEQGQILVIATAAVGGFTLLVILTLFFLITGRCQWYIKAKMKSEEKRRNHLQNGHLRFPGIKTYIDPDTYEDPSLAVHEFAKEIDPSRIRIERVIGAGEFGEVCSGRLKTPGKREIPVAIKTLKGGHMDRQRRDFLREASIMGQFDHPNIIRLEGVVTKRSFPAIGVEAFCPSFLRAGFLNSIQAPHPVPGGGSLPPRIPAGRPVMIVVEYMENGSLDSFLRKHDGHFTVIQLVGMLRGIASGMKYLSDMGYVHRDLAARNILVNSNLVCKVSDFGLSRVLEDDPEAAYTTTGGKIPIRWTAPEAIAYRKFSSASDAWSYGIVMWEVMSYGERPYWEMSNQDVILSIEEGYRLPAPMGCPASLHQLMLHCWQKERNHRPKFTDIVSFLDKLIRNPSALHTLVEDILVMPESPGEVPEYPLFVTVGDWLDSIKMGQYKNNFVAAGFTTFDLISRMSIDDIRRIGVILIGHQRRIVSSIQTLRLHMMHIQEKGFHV"}
{"SMILES": "CC(C)(C)c1nc(-c2cccc(NS(=O)(=O)c3c(F)cccc3F)c2F)c(-c2ccnc(N)n2)s1", "read-out": "enzyme activity", "mode": "inhibitor", "method": "radiometric", "concentration": "1 µM", "quantity": "remaining activity", "value": "72%"}
{"SMILES": "CNC(=O)c1cc(Oc2ccc(NC(=O)Nc3ccc(Cl)c(C(F)(F)F)c3)cc2)ccn1", "read-out": "cell-free assay", "concentration": "0.5 µM", "quantity": "remaining signal", "value": "42%"}
{"SMILES": "CC(C)(O)[C@H]1CC[C@H](Nc2ccc3ncc(-c4cccc(C(F)(F)F)c4)n3n2)CC1", "read-out": "enzyme activity", "mode": "inhibitor", "concentration": "1 µM", "quantity": "remaining activity", "value": "91.1%"}
{"SMILES": "CC(C)(C)c1nc2c(s1)c1nc(N)ncc1c1ccc(NS(=O)(=O)c3c(F)cccc3F)c(F)c12", "read-out": "enzyme activity", "mode": "inhibitor", "method": "radiometric", "concentration": "1 µM", "quantity": "remaining activity", "value": "99%"}
{"SMILES": "CS(=O)(=O)N1CCCC(NC(=O)[C@H](CCC2CCCCC2)NC(=O)c2ccc(CNC(=O)c3cnc4ccccn34)cc2)C1 (stereo partly shown)", "read-out": "cell-free assay", "method": "competition with immobilised ligand", "concentration": "0.1 µM", "quantity": "remaining binding", "value": "100%"}
{"SMILES": "Cc1sc(C(=O)NC2COC2)cc1-n1cc(NC(=O)Nc2c(F)cccc2Cl)cn1", "read-out": "enzyme activity", "mode": "inhibitor", "concentration": "10 µM", "quantity": "remaining activity", "value": "80.2%"}
{"SMILES": "CC(=O)Nc1c(C(C)=O)c(=O)n(C)c2nc(-c3ccc(Cl)cc3Cl)c(-c3ccc(Cl)cc3)cc12", "read-out": "cell-free assay", "method": "competition with immobilised ligand", "concentration": "1 µM", "quantity": "remaining binding", "value": "100%"}
{"SMILES": "Nc1ncnc2occ(-c3ccc(NC(=O)Nc4cc(C(F)(F)F)ccc4F)cc3)c12", "read-out": "cell-free assay", "concentration": "20 µM", "quantity": "remaining signal", "value": "0%"}
{"SMILES": "N#Cc1ccc(Nc2ccc3[nH]c(=O)[nH]c3c2)c(Cl)c1", "read-out": "cell-free assay", "method": "competition with immobilised ligand", "concentration": "1 µM", "quantity": "remaining binding", "value": "82%"}
{"SMILES": "CC/C(=N\\NC(=O)NCc1cccc(O)c1)c1ccc(O)c(C)c1O", "read-out": "enzyme activity", "mode": "inhibitor", "concentration": "0.1 µM", "quantity": "inhibition", "value": "1.5%"}
{"SMILES": "Oc1cccc(-c2nc(N3CCOCC3)c3oc4ncccc4c3n2)c1", "read-out": "cell-free assay", "concentration": "0.5 µM", "quantity": "remaining signal", "value": "79%"}
{"SMILES": "O=C(Nc1cnn(-c2csc(C(=O)NC3COC3)c2)c1)Nc1ccccc1Cl", "read-out": "enzyme activity", "mode": "inhibitor", "concentration": "5 µM", "quantity": "remaining activity", "value": "99.5%"}
{"SMILES": "Cc1ccc(C(=O)Nc2ccc(CN3CCN(C)CC3)c(C(F)(F)F)c2)cc1C#Cc1cnc2cccnn12", "read-out": "cell-free assay", "concentration": "23.5 nM", "quantity": "remaining signal", "value": "45%"}
